Assays:
HT-29 = assay: In vitro cytotoxicity against human colon carcinoma (HT-29) cell line; type: functional, cell-based
Outline: (§1)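 MTT assay on log-phase cells kept at 37 °C, 5% CO2. Seeded at 2.5 × 10³ cells/well; compound added 24 h later as serial PBS dilutions of a 1 × 10⁻⁵ M DMSO stock. Exposure 72 h, then MTT (1 mg/mL in PBS) for 4 h, DMSO solubilization, absorbance at 570 nm. PBS negative control, doxorubicin positive control. At least three experiments; IC50 = concentration reducing growth to 50% of control.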

HeLa = assay: In vitro cytotoxicity against human cervical carcinoma (HeLa) cell line; type: functional, cell-based; outline: as §1
PC-3 = assay: In vitro cytotoxicity against human prostate carcinoma (PC-3) cell line; type: functional, cell-based; outline: as §1
Mus musculus = assay: In vivo antitumor activity in mice infected with HT-29 cells; type: functional
Outline: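 HT-29 xenografts: 10⁶ cells/0.1 mL DMEM injected sc into the back of athymic nu/nu mice. At ~0.1 cm³ tumors, randomized to 4 control and 4 treated. Dosing 5 mg/kg ip in sterile 0.9% NaCl, daily for 4 days then 10 days off (14-day cycles), up to 60 days; controls given vehicle. Tumors measured 1–2×/week; V = (Dd²)/2.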

Compound | IC50 (HT-29) [µM] | IC50 (HeLa) [µM] | IC50 (PC-3) [µM] | Reduction (Mus musculus) [%]
CN(C)CCN1C(=O)c2cccc3c2c(cc2sccc23)C1=O | 1.15 | 0.8 | 3.5 | 
O=C1c2cccc3c2c(cc2occc23)C(=O)N1CCNCCCNCCN1C(=O)c2cccc3c2c(cc2occc23)C1=O | 0.37 | 0.73 | > 100 | 
CN(CCCN(C)CCN1C(=O)c2cccc3c2c(cc2sccc23)C1=O)CCN1C(=O)c2cccc3c2c(cc2sccc23)C1=O | 0.27 | 0.21 | 1.42 | 
CN(C)CCN1C(=O)c2cccc3c2c(cc2occc23)C1=O | 0.55 | 0.14 | 0.164 | 
CN(CCCN(C)CCN1C(=O)c2cccc3c2c(cc2ccoc23)C1=O)CCN1C(=O)c2cccc3c2c(cc2ccoc23)C1=O | 0.71 | 2.58 | 12.6 | 
O=C1c2cccc3c2c(cc2ccoc23)C(=O)N1CCNCCCNCCN1C(=O)c2cccc3c2c(cc2ccoc23)C1=O | 0.0068 | 0.044 | 0.5 | ~80
CN(C)CCN1C(=O)c2cccc3c2c(cc2ccoc23)C1=O | 2.69 | 4.3 | 5.58 | 
CN(C)CCN1C(=O)c2cccc3c2c(cc2ccsc23)C1=O | 0.75 | 0.86 | 1.19 | 
CN(CCCN(C)CCN1C(=O)c2cccc3c2c(cc2ccsc23)C1=O)CCN1C(=O)c2cccc3c2c(cc2ccsc23)C1=O | 0.39 | 0.57 | 2.5 | 
O=C1c2cccc3c2c(cc2sccc23)C(=O)N1CCNCCCNCCN1C(=O)c2cccc3c2c(cc2sccc23)C1=O | 0.047 | 0.16 | 0.93 | 
O=C1c2cccc3c2c(cc2ccsc23)C(=O)N1CCNCCCNCCN1C(=O)c2cccc3c2c(cc2ccsc23)C1=O | 1.94 | 1.04 | 0.4 | 

From ChEMBL document CHEMBL1148446, “New analogues of amonafide and elinafide, containing aromatic heterocycles: synthesis, antitumor activity, molecular modeling, and DNA binding properties” (J Med Chem, 2004)
